Results taken from ChEMBL document CHEMBL1125832, “Synthesis and dopaminergic activity of 3-substituted 1-(aminomethyl)-3,4-dihydro-5,6-dihydroxy-1H-2-benzopyrans: characterization of an auxiliary binding region in the D1 receptor” (J Med Chem, 1991).

Columns and labels:
Rattus norvegicus [1] = test: Rat rotation experiments were conducted to evaluate rational behavior of the rats by administering at a dose of 4.1 umol/kg subcutaneously; format: functional
Method in brief: (§1)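 Rats with unilateral 6-hydroxydopamine lesions of the nigrostriatal bundle. Compound given subcutaneously or orally at the stated dose. Net contralateral rotations counted over 2 h after dosing and reported as mean ± SEM; negative values indicate ipsilateral turning.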

Rattus norvegicus [2] = test: Rat rotation experiments were conducted to evaluate rational behavior of the rats by administering at a dose of 20 umol/kg oral; format: functional; method in brief: as §1
Rattus norvegicus [3] = test: Rat rotation experiments were conducted to evaluate rational behavior of the rats by administering at a dose of 40 umol/kg oral; format: functional; method in brief: as §1
[4] = target: T1, 5-hydroxytryptamine receptor 1A (Rattus norvegicus, UniProt P19327); test: Binding affinity was evaluated by using [3H]8-OH-DPAT radioligand by using competitive binding assay on 5-hydroxytryptamine 1A receptor
T1 sequence (P19327 whole entry): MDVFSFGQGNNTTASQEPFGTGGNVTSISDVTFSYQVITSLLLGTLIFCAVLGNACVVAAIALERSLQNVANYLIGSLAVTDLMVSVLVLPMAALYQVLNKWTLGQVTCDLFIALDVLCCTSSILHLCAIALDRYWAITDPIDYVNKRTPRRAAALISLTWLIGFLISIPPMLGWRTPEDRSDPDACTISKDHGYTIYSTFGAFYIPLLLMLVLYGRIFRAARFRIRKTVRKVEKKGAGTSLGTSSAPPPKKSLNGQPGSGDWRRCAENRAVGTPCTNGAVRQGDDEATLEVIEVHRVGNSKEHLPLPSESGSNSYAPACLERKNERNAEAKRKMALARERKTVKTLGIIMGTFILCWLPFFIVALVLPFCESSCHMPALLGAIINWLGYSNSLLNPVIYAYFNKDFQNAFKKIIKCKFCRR
Method in brief: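 Rat anterior cortex membranes, pelleted and preincubated 30 min at 37 °C in 50 mM Tris-HCl pH 7.7, 4 mM CaCl2, 10 μM pargyline. Label [3H]8-OH-DPAT, 800 pM final; nonspecific binding with 10 μM spiroxatrine. Ki derived from IC50 by Cheng-Prusoff; mean with SEM range.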

Rattus norvegicus [5] = test: Rat rotation experiments were conducted to evaluate rational behavior of the rats by administering at a dose of […] oral; format: functional
Rattus norvegicus [6] = test: Rat rotation experiments were conducted to evaluate rational behavior of the rats by administering at a dose of […] subcutaneously; format: functional
Rattus norvegicus [7] = test: Rat rotation experiments were conducted to evaluate rational behavior of the rats by administering at a dose of 20.0 umol/Kg subcutaneously; format: functional; method in brief: as §1

NC[C@@H]1OC(c2ccccc2)Cc2c1ccc(O)c2O (some centres not stated)
Activity (Rattus norvegicus [1]): 1554
Activity (Rattus norvegicus [2]): 326
Activity (Rattus norvegicus [3]): 1066

CC(C)(C)C1Cc2c(ccc(O)c2O)[C@H](CN)O1 (some centres not stated)
Ki [4]: > 20 µM
Activity (Rattus norvegicus [5]): 689
Activity (Rattus norvegicus [6]): 671

NC[C@H]1O[C@@H](c2ccccc2)Cc2c1ccc(O)c2O
Activity (Rattus norvegicus [7]): -24
